From the array DNA melting data of Ke et al. (doi:10.1101/2024.01.08.574731)

Legend:
[1] = folding enthalpy; higher = less favourable; fluorescence melt of hairpins on a sequencing array, two-state fit; settings: sodium 0.088 M
Outline: (§1)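 Cy3 signals were normalised both to pre-quench Cy3 and to control constructs. They came from library hairpins carrying annealed Cy3 and quencher oligos on a sequenced MiSeq flow cell, imaged in 50 mM Na-HEPES pH 8.0, 25 mM NaCl, in 2.5 °C steps up to 60 °C. Bootstrapped two-state fits gave melting temperature and folding enthalpy, and four replicates were combined by inverse variance. Fitted temperatures were then raised by 9.35 °C to match UV melts.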

[2] = melting temperature; fluorescence melt of hairpins on a sequencing array, two-state fit, raised by 9.35 °C to match UV melts; settings: sodium 0.088 M
Outline: as §1

Row | Sequence | folding enthalpy [1] | Tm [2]
1 | GCACGCGGAAACGTGTGC ((((.((....)).)))) | -46 kcal/mol | 66.7 °C
2 | GGTCACGAAAGTGTAACC ((((((....)))..))) | -18.3 kcal/mol | 39.6 °C
3 | GCCAAGCGAAAGCTGCGC ((..(((....)))..)) | -20.8 kcal/mol | 51.6 °C
4 | GCACCCGGAAACAGGTGC (((((.(....).))))) | -34.6 kcal/mol | 52.4 °C
5 | GCCATGCGAAAGCCAGGC (((..((....))..))) | -21 kcal/mol | 55.4 °C
6 | GATCTGCGACAGATC ((((((...)))))) | -26.2 kcal/mol | 47.3 °C
7 | GTTTGGGGAAACCTAAAC ((((.((....)).)))) | -35.5 kcal/mol | 40 °C
8 | GTTACCGGAAACGGTAAC (((((((....))))))) | -42.4 kcal/mol | 63.2 °C
9 | GAAAGCGAAAGCTATTC ((((((....))).))) | -12 kcal/mol | 30.4 °C
10 | GGACCTCGAAAGAGATCC (((.(((....))).))) | -30.6 kcal/mol | 46.7 °C
11 | GATCTAGGAAACCAGATC (((((.(....).))))) | -25.3 kcal/mol | 34.6 °C
12 | GTCCAGAAATGGAC (((((....))))) | -24.8 kcal/mol | 52.9 °C
13 | GAGAACGAAAGTTTCTC ((((((....))).))) | -25.1 kcal/mol | 43.5 °C
14 | GAGGGGGGAAACCCTCTC (((.(((....))).))) | -27.6 kcal/mol | 53.7 °C
15 | GAACATGGAAACATGCTC ((.((((....)))).)) | -26.5 kcal/mol | 35.3 °C
16 | GCCCAGCGAAAGCTAGGC (((.(((....))).))) | -42.3 kcal/mol | 54.1 °C
17 | GGACAATCGAAAGATTCC (((..(((....)))))) | -8.86 kcal/mol | 27.5 °C
18 | GGTCATCGAAAGATTACC (((.(((....))).))) | -34.3 kcal/mol | 42.6 °C
19 | GCGAGTCGAAAGACCGC (((.(((....)))))) | -35.1 kcal/mol | 66.8 °C
20 | GGTAGTGCGAAAGCAACC (((..(((....)))))) | -10.8 kcal/mol | 32 °C
21 | CCATGGAAACATGG (((((....))))) | -23.2 kcal/mol | 49.6 °C
22 | GCGTTCATACGC ((((....)))) | -21.7 kcal/mol | 54.7 °C
23 | GATCAGTTGACTGATC ((((((....)))))) | -37.3 kcal/mol | 53.5 °C

Row | Sequence | folding enthalpy [1] | Tm [2]
24 | GATCCGTATCCGGATC ((((((....)))))) | -39 kcal/mol | 58.2 °C
25 | GTACCCCGAAAGGGTTAC (((.(((....))).))) | -19.6 kcal/mol | 41.8 °C
26 | GATCTTAAAAAGATC ((((((...)))))) | -27.5 kcal/mol | 42.7 °C
27 | GATCCCTCGAGGGATC ((((((....)))))) | -41.7 kcal/mol | 62 °C
28 | GTCTACGAAAGTACGAC ((((((....))).))) | -22.8 kcal/mol | 38.1 °C
29 | GATCAGAATACTGATC ((((((....)))))) | -39.2 kcal/mol | 47.4 °C
30 | GCGAAAAATCGC ((((....)))) | -9.87 kcal/mol | 36.2 °C
31 | GATCTGCGAAAGCACATC (((.(((....))).))) | -13.5 kcal/mol | 30.4 °C
32 | GTGAAGCCGAAAGGCCAC (((..(((....)))))) | -15.6 kcal/mol | 47.8 °C
33 | GGATTCGGAAACGAATTC (.(((((....))))).) | -33.2 kcal/mol | 47.7 °C
34 | GGGTCACGAAAGTGCCC (((.(((....)))))) | -39.9 kcal/mol | 58.5 °C
35 | GTCTCTCGAAAGAGGAC (((.(((....)))))) | -24.2 kcal/mol | 45.1 °C
36 | GATCGAGGCATCGATC ((((((....)))))) | -41.8 kcal/mol | 58.5 °C
37 | CGACACGGAAACGTCTCG (((.(((....))).))) | -26.8 kcal/mol | 35.9 °C
38 | GCGGCGCGAAAGCATCGC (((..((....))..))) | -22.6 kcal/mol | 61.4 °C
39 | GCGGCGTTCCGC ((((....)))) | -14.8 kcal/mol | 54.1 °C
40 | GCGTCGCGAAAGCGTGGC ((..(((....)))..)) | -14.9 kcal/mol | 49.8 °C
41 | GCTGCACGAAAGTGGAGC (((.(((....))).))) | -34.2 kcal/mol | 65.6 °C
42 | GTCGGCGAAAGCCGGGAC ((((((....)))..))) | -8.08 kcal/mol | 44.1 °C
43 | GCGAGGGGAAACCCCCAC (.(.(((....))).).) | -10.9 kcal/mol | 28.6 °C
44 | GCTACACGAAAGTGGAGC (((.(((....))).))) | -43.5 kcal/mol | 67 °C
45 | GATCTGAGCCCAGATC ((((((....)))))) | -29.7 kcal/mol | 47.3 °C
46 | GATCGTGATACGATC ((((((...)))))) | -35.9 kcal/mol | 57.2 °C

Row | Sequence | folding enthalpy [1] | Tm [2]
47 | GTGGCAGGAAACCACCAC ((((..(....)..)))) | -22.5 kcal/mol | 35 °C
48 | GTACCGGGAAACCAGTAC ((((.((....)).)))) | -23.5 kcal/mol | 38.4 °C
49 | GGAGTTGGAAACAGCTCC ((((.((....)).)))) | -43.9 kcal/mol | 50.2 °C
50 | GACACTGGAAACGGTGTC (((((.(....).))))) | -38.8 kcal/mol | 52.9 °C
51 | GCGGTCCTCCGC ((((....)))) | -28 kcal/mol | 58.5 °C
52 | GATGAGGGAAACCTTATC (((.(((....))).))) | -28.9 kcal/mol | 35.7 °C
53 | GTGTCTGCGAAAGCACAC (((..(((....)))))) | -14.6 kcal/mol | 43.8 °C
54 | GTTGTCACGAAAGTGAAC (((..(((....)))))) | -23.7 kcal/mol | 48.1 °C
55 | GCTATTCGAAAGAAAAGC (((.(((....))).))) | -27.9 kcal/mol | 39.1 °C
56 | GCCGTCGAAAGACTCGGC ((((((....)))..))) | -23.8 kcal/mol | 48.8 °C
57 | GTAAACGCGAAAGCGTAC (((..(((....)))))) | -8.26 kcal/mol | 35 °C
58 | GCCCGAGGAAACCCAGGC (((.(.(....).).))) | -16.5 kcal/mol | 28.1 °C
59 | GTTTCCGGAAACGAAAAC ((((.((....)).)))) | -16.8 kcal/mol | 38.8 °C
60 | GTTTCAGGAAACTAAAAC ((((.((....)).)))) | -8.21 kcal/mol | 29.2 °C
61 | GGGTCTCGAAAGAGGCCC (((.(((....))).))) | -29.1 kcal/mol | 67.7 °C
62 | GTGACGTCGAAAGACCAC (((..(((....)))))) | -13.6 kcal/mol | 40.3 °C
63 | GCTGCGCGAAAGCATAGC (((..((....))..))) | -18.2 kcal/mol | 46.5 °C
64 | GAATCGGGAAACCGATTC (((((((....))))))) | -40.8 kcal/mol | 63.6 °C
65 | GCTTGCGAAAGCAGGAGC ((((((....)))..))) | -14.3 kcal/mol | 51.4 °C
66 | GCTTGGGGAAACCTAAGC ((((.((....)).)))) | -32.1 kcal/mol | 47.8 °C
67 | GGTAGCGAAAGCTTAACC ((((((....)))..))) | -16.7 kcal/mol | 38.1 °C
68 | GATGCCGAAAGGCTATC ((((((....))).))) | -13.1 kcal/mol | 43.4 °C
69 | GCCTCCCGAAAGGGCGGC (((.(((....))).))) | -34.4 kcal/mol | 61.3 °C

Row | Sequence | folding enthalpy [1] | Tm [2]
70 | GGAGAGCCGAAAGGCTCC (((..(((....)))))) | -6.93 kcal/mol | 43.3 °C
71 | CGTACGGAAACGTCGACG ((((((....)))..))) | -12.9 kcal/mol | 37.5 °C
72 | GCAGGCGGAAACGCCCGC ((.((((....)))).)) | -15.8 kcal/mol | 59.3 °C
73 | GCGGCGGCCGC ((((...)))) | -22.6 kcal/mol | 61.3 °C
74 | GCCCGGCGAAAGCTAGGC (((..((....))..))) | -21.5 kcal/mol | 56.7 °C
75 | GCTTGCGAAAGCAAAGC ((((((....))).))) | -22.8 kcal/mol | 61.4 °C
76 | GGTGGAGGAAACCCCACC (((((.(....).))))) | -43.6 kcal/mol | 51.1 °C
77 | GTGGACGAAAGTCGCCAC ((((((....)))..))) | -18 kcal/mol | 43 °C
78 | GATGACGGAAACGCCATC ((((.((....)).)))) | -32.3 kcal/mol | 48.3 °C
79 | GCACCAGGAAACTGGCAC (..((((....))))..) | -11.6 kcal/mol | 23.9 °C
80 | GACGCCCGAAAGGGTGTC (((.(((....))).))) | -35.5 kcal/mol | 69.3 °C
81 | GATATGACGAAAGTCATC (((..(((....)))))) | -10.7 kcal/mol | 33.3 °C
82 | GTCACTCGAAAGAGAGAC (((.(((....))).))) | -35.4 kcal/mol | 50.5 °C
83 | GATCGGGGCCCGATC ((((((...)))))) | -41.2 kcal/mol | 60.5 °C
84 | GCATTTGGAAACAAATGC (((((((....))))))) | -46.7 kcal/mol | 60 °C
85 | GCACACGAAAGTGCCTGC ((((((....)))..))) | -13.2 kcal/mol | 34.7 °C
86 | GGATCCGAAAGGAATTCC ((((((....)))..))) | -14.1 kcal/mol | 32.2 °C
87 | GGAACAGGAAACTGTCCC ((.((((....)))).)) | -23.1 kcal/mol | 39.9 °C
88 | GGCTCCGAAAGGAGAGCC ((((((....)))..))) | -20.7 kcal/mol | 55.6 °C
89 | GGGAATGGAAACATCCCC (((.(((....))).))) | -24.7 kcal/mol | 42.2 °C
90 | GATCCTCTCTAGGATC ((((((....)))))) | -38.2 kcal/mol | 51.6 °C
91 | GTCTGGCGAAAGCCGAC (((.(((....)))))) | -16 kcal/mol | 55.8 °C
92 | GATCGTCATACGATC ((((((...)))))) | -33.8 kcal/mol | 57.5 °C
